For assay [1], the target named is T1, Glucosyltransferase-S (Streptococcus mutans serotype c (strain ATCC 700610 / UA159)) (UniProt P49331).
T1 sequence (whole entry): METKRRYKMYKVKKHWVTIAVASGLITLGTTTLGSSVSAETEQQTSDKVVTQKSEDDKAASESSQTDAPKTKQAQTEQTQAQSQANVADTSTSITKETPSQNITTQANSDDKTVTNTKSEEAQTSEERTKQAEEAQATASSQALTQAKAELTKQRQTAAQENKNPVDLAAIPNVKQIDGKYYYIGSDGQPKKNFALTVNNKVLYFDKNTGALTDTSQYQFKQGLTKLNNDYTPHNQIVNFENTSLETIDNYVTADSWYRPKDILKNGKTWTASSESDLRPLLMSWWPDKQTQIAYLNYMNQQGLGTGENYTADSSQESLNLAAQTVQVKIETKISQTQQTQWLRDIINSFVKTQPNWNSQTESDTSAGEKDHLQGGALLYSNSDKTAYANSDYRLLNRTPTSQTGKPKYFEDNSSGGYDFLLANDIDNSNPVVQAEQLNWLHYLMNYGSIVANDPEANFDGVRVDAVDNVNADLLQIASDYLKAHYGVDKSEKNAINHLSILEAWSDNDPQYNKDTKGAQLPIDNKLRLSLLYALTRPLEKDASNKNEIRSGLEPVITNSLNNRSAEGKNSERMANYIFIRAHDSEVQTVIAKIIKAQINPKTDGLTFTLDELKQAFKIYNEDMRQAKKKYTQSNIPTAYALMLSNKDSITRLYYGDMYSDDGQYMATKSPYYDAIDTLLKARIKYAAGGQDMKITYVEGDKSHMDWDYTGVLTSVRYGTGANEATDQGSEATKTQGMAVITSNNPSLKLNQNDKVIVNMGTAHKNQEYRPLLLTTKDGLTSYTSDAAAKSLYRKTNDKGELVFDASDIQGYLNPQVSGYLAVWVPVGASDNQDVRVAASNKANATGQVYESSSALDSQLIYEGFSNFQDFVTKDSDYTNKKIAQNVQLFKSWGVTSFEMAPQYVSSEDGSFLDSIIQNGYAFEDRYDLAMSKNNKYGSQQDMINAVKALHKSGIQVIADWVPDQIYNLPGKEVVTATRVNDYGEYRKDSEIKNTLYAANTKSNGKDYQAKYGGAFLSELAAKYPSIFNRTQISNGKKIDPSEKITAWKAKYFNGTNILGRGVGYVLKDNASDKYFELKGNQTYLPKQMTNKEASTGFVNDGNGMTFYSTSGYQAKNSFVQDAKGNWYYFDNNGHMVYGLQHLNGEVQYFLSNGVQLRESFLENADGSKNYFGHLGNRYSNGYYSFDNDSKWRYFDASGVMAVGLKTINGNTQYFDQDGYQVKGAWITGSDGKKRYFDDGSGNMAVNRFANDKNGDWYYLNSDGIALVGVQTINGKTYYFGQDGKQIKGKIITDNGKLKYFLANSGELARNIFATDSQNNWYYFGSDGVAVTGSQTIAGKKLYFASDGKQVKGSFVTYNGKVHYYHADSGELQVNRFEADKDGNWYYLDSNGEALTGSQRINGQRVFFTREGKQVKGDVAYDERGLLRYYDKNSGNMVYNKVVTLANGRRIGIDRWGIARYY
Nature of the assay: Inhibition of Wild-type Streptococcus mutans UA159 glucosyltransferase D by zymography. The method, boiled down:
(§1)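 S. mutans UA159 wild type co-incubated with compound at different concentrations; Gtfs concentrated from supernatants, separated by SDS-PAGE and assayed by zymography, glucan band intensity reflecting enzyme activity.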

For assay [2], the target named is T2, Glucosyltransferase-SI (Streptococcus mutans serotype c (strain ATCC 700610 / UA159)) (UniProt P13470).
T2 sequence (whole entry): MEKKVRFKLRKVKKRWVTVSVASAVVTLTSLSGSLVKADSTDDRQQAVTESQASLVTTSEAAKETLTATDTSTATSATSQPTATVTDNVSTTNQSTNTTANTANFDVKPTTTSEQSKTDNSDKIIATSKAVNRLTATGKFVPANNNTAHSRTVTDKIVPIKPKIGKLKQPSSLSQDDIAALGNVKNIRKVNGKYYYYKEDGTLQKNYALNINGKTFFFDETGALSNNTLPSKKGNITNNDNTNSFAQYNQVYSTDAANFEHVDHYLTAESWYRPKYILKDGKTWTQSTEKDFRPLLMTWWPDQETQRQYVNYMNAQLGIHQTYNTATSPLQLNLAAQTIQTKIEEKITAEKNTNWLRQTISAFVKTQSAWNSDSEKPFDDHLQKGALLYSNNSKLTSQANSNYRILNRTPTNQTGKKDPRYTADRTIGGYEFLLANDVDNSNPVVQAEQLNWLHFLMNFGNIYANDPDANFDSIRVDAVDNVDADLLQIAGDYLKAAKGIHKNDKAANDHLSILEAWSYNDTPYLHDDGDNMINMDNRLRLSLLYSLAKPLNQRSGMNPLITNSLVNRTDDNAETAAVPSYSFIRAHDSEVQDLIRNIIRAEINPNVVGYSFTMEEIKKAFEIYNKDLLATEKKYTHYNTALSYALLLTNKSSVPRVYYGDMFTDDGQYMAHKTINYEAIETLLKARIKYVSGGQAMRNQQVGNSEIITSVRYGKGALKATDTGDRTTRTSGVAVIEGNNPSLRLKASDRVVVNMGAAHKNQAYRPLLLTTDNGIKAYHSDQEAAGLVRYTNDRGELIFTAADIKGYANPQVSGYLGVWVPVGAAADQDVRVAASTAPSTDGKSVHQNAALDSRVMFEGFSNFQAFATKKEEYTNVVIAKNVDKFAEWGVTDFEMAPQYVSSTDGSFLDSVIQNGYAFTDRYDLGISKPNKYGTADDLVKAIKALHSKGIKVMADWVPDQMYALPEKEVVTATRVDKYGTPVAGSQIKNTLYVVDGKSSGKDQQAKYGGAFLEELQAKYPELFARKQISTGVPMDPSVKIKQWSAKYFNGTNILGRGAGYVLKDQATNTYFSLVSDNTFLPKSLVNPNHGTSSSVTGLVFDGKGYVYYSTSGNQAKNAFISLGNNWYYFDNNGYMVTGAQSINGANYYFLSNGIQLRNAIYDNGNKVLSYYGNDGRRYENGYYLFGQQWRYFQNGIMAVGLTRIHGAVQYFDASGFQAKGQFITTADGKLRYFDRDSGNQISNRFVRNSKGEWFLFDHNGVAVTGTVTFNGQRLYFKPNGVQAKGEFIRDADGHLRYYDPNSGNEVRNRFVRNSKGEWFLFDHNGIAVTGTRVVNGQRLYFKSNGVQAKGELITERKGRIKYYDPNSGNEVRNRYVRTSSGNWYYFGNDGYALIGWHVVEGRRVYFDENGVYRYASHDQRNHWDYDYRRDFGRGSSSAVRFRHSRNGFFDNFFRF
The assay is described as follows: Inhibition of Wild-type Streptococcus mutans UA159 glucosyltransferase C by zymography. The method in brief: as §1

Consider `O=C(/C=C\c1ccc(O)cc1O)c1cccc(O)c1`, for which the inhibition entry in assay [1] and in assay [2] was “Dose-dependent effect” throughout.

These data come from ChEMBL document CHEMBL3822431, “Hydroxychalcone inhibitors of Streptococcus mutans glucosyl transferases and biofilms as potential anticaries agents” (Bioorg Med Chem Lett, 2016).
